According to ChEMBL document CHEMBL1122897, “Tetracyclic pyridazines as potential psychopharmacological agents” (J Med Chem, 1985):

Legend:
Format in all cases: functional
Mus musculus [1] = experiment: Ability to inhibit the uptake of Serotonin into mouse cortical slices 1 hour after intraperitoneal injection ex vivo; settings: ip
How it was run: (§1)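 Ex vivo: white mice (18–22 g), four per dose, given test drug intraperitoneally; 1 h later cerebral cortical plus striatal slices incubated 5 min with 0.2 nmol [3H]NE and 0.2 nmol [14C]-5-HT, pargyline, glucose in Krebs-Henseleit buffer pH 7.4 under O2/6.5% CO2. Dual-channel scintillation counting of dissolved slices; active uptake defined as cocaine (3 × 10^-4 M)-inhibitable.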

Mus musculus [2] = species: Mus musculus; experiment: (§2) In vitro activity for the ability to inhibit the uptake of Serotonin into mouse cortical slices.
How it was run: (§3)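 Slices (60 mg cortical, 20 mg striatal) from untreated white mice (18–22 g) incubated with test compound, 0.2 nmol [3H]NE and 0.2 nmol [14C]-5-HT simultaneously, 0.48 μmol pargyline, 11 μmol glucose in 2.0 mL Krebs-Henseleit pH 7.4, 5 min under O2 with 6.5% CO2. 3H and 14C counted separately by liquid scintillation; active uptake = portion blocked by 3 × 10^-4 M cocaine.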

Mus musculus [3] = species: Mus musculus; experiment: (§4) In vitro activity for the ability to inhibit the uptake of Norepinephrine into mouse cortical slices.; how it was run: as §3
Mus musculus [4] = experiment: Ability to inhibit the uptake of Norepinephrine into mouse cortical slices 1 hour after intraperitoneal injection ex vivo; settings: ip
Mus musculus [5] = species: Mus musculus; experiment: In vitro activity for the ability to inhibit the uptake of Serotonin into mouse cortical slices; value ranges from […]; how it was run: as §3
Mus musculus [6] = experiment: Ability to inhibit the uptake of Serotonin into mouse cortical slices 1 hour after intraperitoneal injection ex vivo at a dose of >117; how it was run: as §1
Mus musculus [7] = experiment: Ability to inhibit the uptake of Norepinephrine into mouse cortical slices 1 hour after intraperitoneal injection ex vivo at a dose of >117; how it was run: as §1
Mus musculus [8] = species: Mus musculus; experiment: In vitro activity for the ability to inhibit the uptake of Norepinephrine into mouse cortical slices; value ranges from 2.3-7.0; how it was run: as §3
Mus musculus [9] = experiment: Ability to inhibit the uptake of Norepinephrine into mouse cortical slices 1 hour after intraperitoneal injection ex vivo at a dose of >128; how it was run: as §1
Mus musculus [10] = experiment: Ability to inhibit the uptake of Serotonin into mouse cortical slices 1 hour after intraperitoneal injection ex vivo at a dose of >128; how it was run: as §1
Mus musculus [11] = species: Mus musculus; experiment: In vitro activity for the ability to inhibit the uptake of Norepinephrine into mouse cortical slices; value ranges from 2.2-5.5; how it was run: as §3
Mus musculus [12] = species: Mus musculus; experiment: In vitro activity for the ability to inhibit the uptake of Serotonin into mouse cortical slices; value ranges from 2.6-6.7; how it was run: as §3
Mus musculus [13] = experiment: Ability to inhibit the uptake of Norepinephrine into mouse cortical slices 1 hour after intraperitoneal injection ex vivo; value ranges from […]; settings: ip; how it was run: as §1
Mus musculus [14] = species: Mus musculus; experiment: In vitro activity for the ability to inhibit the uptake of Norepinephrine into mouse cortical slices; value ranges from 1.1-4.4; how it was run: as §3
Mus musculus [15] = experiment: Ability to inhibit the uptake of Serotonin into mouse cortical slices 1 hour after intraperitoneal injection ex vivo value ranges from 27-224; settings: ip; how it was run: as §1
Mus musculus [16] = species: Mus musculus; experiment: In vitro activity for the ability to inhibit the uptake of Serotonin into mouse cortical slices; value ranges from 0.8-3.0; how it was run: as §3
Mus musculus [17] = experiment: Ability to inhibit the uptake of Norepinephrine into mouse cortical slices 1 hour after intraperitoneal injection ex vivo at a dose of 102; how it was run: as §1
Mus musculus [18] = experiment: Ability to inhibit the uptake of Serotonin into mouse cortical slices 1 hour after intraperitoneal injection ex vivo at concentration of 102 uM/Kg; how it was run: as §1
Mus musculus [19] = species: Mus musculus; experiment: In vitro activity for the ability to inhibit the uptake of Serotonin into mouse cortical slices; value ranges from 0.3-1.0; how it was run: as §3
Mus musculus [20] = species: Mus musculus; experiment: In vitro activity for the ability to inhibit the uptake of Norepinephrine into mouse cortical slices at a dose of >25; how it was run: as §3
Mus musculus [21] = species: Mus musculus; experiment: In vitro activity for the ability to inhibit the uptake of Serotonin into mouse cortical slices; value ranges from 2.0-6.4; how it was run: as §3
Mus musculus [22] = experiment: Ability to inhibit the uptake of Norepinephrine into mouse cortical slices 1 hour after intraperitoneal injection ex vivo; value ranges from 11-23; settings: ip; how it was run: as §1
Mus musculus [23] = species: Mus musculus; experiment: In vitro activity for the ability to inhibit the uptake of Norepinephrine into mouse cortical slices; value ranges from 0.2-1.0; how it was run: as §3
Mus musculus [24] = species: Mus musculus; experiment: In vitro activity for the ability to inhibit the uptake of Serotonin into mouse cortical slices at a dose of 27; how it was run: as §3
Mus musculus [25] = species: Mus musculus; experiment: In vitro activity for the ability to inhibit the uptake of Norepinephrine into mouse cortical slices Value ranges from […]; how it was run: as §3
Mus musculus [26] = experiment: Ability to inhibit the uptake of Norepinephrine into mouse cortical slices 1 hour after intraperitoneal injection ex vivo at a dose of >106; how it was run: as §1
Mus musculus [27] = experiment: Ability to inhibit the uptake of Serotonin into mouse cortical slices 1 hour after intraperitoneal injection ex vivo at a dose > 106; how it was run: as §1
Mus musculus [28] = species: Mus musculus; experiment: as §4; settings: read-out: ED50 (the source's name)
How it was run: (§5)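 Slices from untreated white mice (18–22 g), four animals per dose: 60 mg cortical plus 20 mg striatal, with test compound in the bath. Simultaneous uptake of [3H]NE and [14C]-5-HT (0.2 nmol each), with 0.48 μmol pargyline and 11 μmol glucose in 2.0 mL Krebs-Henseleit buffer, pH 7.4. Incubation 5 min under O2/6.5% CO2. Separate 3H and 14C channels; active uptake is the portion inhibited by 3 × 10^-4 M cocaine.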

Mus musculus [29] = species: Mus musculus; experiment: as §2; settings: read-out: ED50 (the source's name); how it was run: as §5

SMILES: CNCCCN1c2ccccc2CCc2ccccc21 [DESIPRAMINE]
- ED50 (Mus musculus [1]): > 132 µmol/kg
- EC50 (Mus musculus [2]): 12 µM
- EC50 (Mus musculus [3]): 0.07 µM

SMILES: CN(C)CCCN1c2ccccc2CCc2ccccc21 [IMIPRAMINE]
- ED50 (Mus musculus [1]): 126 µmol/kg
- EC50 (Mus musculus [2]): 0.3 µM
- ED50 (Mus musculus [4]): 63 µmol/kg
- EC50 (Mus musculus [3]): 1.3 µM

SMILES: CN(C)CCc1nnc2cccc3c2c1-c1cc(Cl)ccc1S3
- EC50 (Mus musculus [5]): 7.3 µM
- Inhibition (Mus musculus [6]): 16%
- Inhibition (Mus musculus [7]): 27%
- EC50 (Mus musculus [8]): 3.8 µM

SMILES: CN(C)CCc1nnc2ccccc2c1-c1cccc(Cl)c1
- Inhibition (Mus musculus [9]): 49%
- Inhibition (Mus musculus [10]): 42%
- EC50 (Mus musculus [11]): 3.5 µM
- EC50 (Mus musculus [12]): 4.2 µM

SMILES: CN(C)CC/C=C1\c2ccccc2CCc2cccc(N)c21
- ED50 (Mus musculus [13]): 15 µmol/kg
- EC50 (Mus musculus [14]): 2.2 µM
- ED50 (Mus musculus [15]): 55 µmol/kg
- EC50 (Mus musculus [16]): 1.6 µM

SMILES: CN(C)CC/C=C(\c1cccc(Cl)c1)c1ccccc1N
- Inhibition (Mus musculus [17]): 33%
- Inhibition (Mus musculus [18]): 55%
- EC50 (Mus musculus [19]): 0.5 µM
- Inhibition (Mus musculus [20]): 37%

SMILES: CN(C)CC/C=C1\c2cc(Cl)ccc2Sc2cccc(N)c21
- EC50 (Mus musculus [21]): 3.5 µM
- ED50 (Mus musculus [22]): 16 µmol/kg
- ED50 (Mus musculus [1]): > 99 µmol/kg
- EC50 (Mus musculus [23]): 0.7 µM

SMILES: CN(C)CCc1nnc2cccc3c2c1-c1ccccc1CC3
- Inhibition (Mus musculus [24]): 46%
- EC50 (Mus musculus [25]): 6.6 µM
- Inhibition (Mus musculus [26]): 13%
- Inhibition (Mus musculus [27]): 11%

SMILES: CN(C)CCC=C1c2ccccc2CCc2ccccc21 [AMITRIPTYLINE]
- ED50 (Mus musculus [1]): > 144 µmol/kg
- EC50 (Mus musculus [28]): 5.4 µM
- ED50 (Mus musculus [4]): 144 µmol/kg
- EC50 (Mus musculus [29]): 2.9 µM
